Experimental data published in ChEMBL document CHEMBL5696442, “Discovery of type II inhibitors of TGFβ-activated kinase 1 (TAK1) and mitogen-activated protein kinase kinase kinase kinase 2 (MAP4K2)” (J Med Chem, 2015).

What was measured:
Format in all cases: cell-based
[1] = target: Serine/threonine-protein kinase tousled-like 2 (Homo sapiens) (UniProt Q86UE8); assay: Inhibition of TLK2 Lys1 labeling site in human A-375 cells at 0.05 uM by KiNativ Profiling analysis relative to control
[2] = target: Protein kinase C alpha type (Homo sapiens) (UniProt P17252); assay: Inhibition of PKCa Lys2 labeling site in human A-375 cells at 0.5 uM by KiNativ Profiling analysis relative to control
[3] = target: Serine/threonine-protein kinase 26 (Homo sapiens) (UniProt Q9P289); assay: Inhibition of MST4 Lys2 labeling site in human A-375 cells at 0.5 uM by KiNativ Profiling analysis relative to control
Sequence of Serine/threonine-protein kinase 26 (Homo sapiens) (Q9P289 2-416 limits assumed): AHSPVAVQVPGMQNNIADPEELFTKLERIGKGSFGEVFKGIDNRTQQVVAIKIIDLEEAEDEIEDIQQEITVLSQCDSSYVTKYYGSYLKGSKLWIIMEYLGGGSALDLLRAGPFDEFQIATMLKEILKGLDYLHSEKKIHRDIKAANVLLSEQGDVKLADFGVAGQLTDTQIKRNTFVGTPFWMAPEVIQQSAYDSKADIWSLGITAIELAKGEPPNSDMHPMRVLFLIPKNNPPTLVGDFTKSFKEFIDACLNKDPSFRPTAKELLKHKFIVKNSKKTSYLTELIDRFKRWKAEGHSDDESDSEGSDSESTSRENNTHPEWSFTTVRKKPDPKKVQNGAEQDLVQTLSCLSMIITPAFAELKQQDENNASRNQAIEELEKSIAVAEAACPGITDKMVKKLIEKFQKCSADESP

[4] = target: DNA-PK/Ku70/Ku85 (Homo sapiens) (UniProt P78527+P12956+P13010); assay: Inhibition of DNAPK ATP labeling site harbouring GHDEREHPFLVKGGEDLR in human A-375 cells at 5 uM by KiNativ Profiling analysis relative to control
Procedure, shortened: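 A375 melanoma cells treated live with compound at 5 μM, then lysed. Lysates were labeled with a lysine-reactive ATP or ADP-biotin probe (KiNativ). Read-out is how well the compound protects each kinase labeling site from probe labeling.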

[5] = target: T1, Inhibitor of nuclear factor kappa-B kinase subunit alpha (Homo sapiens) (UniProt O15111); assay: Inhibition of IKKa Lys2 labeling site in human A-375 cells at 0.5 uM by KiNativ Profiling analysis relative to control
T1 sequence (whole entry): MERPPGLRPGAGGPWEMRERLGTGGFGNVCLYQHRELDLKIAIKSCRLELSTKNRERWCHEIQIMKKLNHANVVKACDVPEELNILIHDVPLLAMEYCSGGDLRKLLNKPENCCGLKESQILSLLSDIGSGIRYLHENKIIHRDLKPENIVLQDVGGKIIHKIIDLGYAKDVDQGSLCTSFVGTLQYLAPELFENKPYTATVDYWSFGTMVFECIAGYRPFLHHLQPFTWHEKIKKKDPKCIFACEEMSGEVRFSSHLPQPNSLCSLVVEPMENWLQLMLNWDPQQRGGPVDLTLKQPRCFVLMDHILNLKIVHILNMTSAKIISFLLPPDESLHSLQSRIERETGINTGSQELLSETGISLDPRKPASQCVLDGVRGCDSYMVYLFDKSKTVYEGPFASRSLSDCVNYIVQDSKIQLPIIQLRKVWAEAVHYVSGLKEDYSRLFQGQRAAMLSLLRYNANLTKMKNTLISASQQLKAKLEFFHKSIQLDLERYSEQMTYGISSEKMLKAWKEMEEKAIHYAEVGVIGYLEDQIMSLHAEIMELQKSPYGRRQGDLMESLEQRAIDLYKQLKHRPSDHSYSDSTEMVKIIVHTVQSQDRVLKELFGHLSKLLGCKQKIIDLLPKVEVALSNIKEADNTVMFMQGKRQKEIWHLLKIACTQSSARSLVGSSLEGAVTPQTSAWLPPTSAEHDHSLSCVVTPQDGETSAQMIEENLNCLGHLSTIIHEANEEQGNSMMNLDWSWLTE

[6] = target: Tyrosine-protein kinase ABL1 (Homo sapiens, UniProt P00519); assay: Inhibition of ABL ACT labeling site in human A-375 cells at 5 uM by KiNativ Profiling analysis relative to control
Procedure, shortened: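 Intact A375 melanoma cells were treated with compound at 5 or 0.5 μM, then lysed. Lysate kinases were labeled with a lysine-reactive ATP or ADP-biotin probe (KiNativ). Inhibition is read as protection of each kinase labeling site from probe labeling.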

[7] = target: Activated CDC42 kinase 1 (Homo sapiens) (UniProt Q07912); assay: Inhibition of ACK Lys1 labeling site in human A-375 cells at 0.05 uM by KiNativ Profiling analysis relative to control
Sequence of Activated CDC42 kinase 1 (Homo sapiens) (Q07912 whole entry, looked up): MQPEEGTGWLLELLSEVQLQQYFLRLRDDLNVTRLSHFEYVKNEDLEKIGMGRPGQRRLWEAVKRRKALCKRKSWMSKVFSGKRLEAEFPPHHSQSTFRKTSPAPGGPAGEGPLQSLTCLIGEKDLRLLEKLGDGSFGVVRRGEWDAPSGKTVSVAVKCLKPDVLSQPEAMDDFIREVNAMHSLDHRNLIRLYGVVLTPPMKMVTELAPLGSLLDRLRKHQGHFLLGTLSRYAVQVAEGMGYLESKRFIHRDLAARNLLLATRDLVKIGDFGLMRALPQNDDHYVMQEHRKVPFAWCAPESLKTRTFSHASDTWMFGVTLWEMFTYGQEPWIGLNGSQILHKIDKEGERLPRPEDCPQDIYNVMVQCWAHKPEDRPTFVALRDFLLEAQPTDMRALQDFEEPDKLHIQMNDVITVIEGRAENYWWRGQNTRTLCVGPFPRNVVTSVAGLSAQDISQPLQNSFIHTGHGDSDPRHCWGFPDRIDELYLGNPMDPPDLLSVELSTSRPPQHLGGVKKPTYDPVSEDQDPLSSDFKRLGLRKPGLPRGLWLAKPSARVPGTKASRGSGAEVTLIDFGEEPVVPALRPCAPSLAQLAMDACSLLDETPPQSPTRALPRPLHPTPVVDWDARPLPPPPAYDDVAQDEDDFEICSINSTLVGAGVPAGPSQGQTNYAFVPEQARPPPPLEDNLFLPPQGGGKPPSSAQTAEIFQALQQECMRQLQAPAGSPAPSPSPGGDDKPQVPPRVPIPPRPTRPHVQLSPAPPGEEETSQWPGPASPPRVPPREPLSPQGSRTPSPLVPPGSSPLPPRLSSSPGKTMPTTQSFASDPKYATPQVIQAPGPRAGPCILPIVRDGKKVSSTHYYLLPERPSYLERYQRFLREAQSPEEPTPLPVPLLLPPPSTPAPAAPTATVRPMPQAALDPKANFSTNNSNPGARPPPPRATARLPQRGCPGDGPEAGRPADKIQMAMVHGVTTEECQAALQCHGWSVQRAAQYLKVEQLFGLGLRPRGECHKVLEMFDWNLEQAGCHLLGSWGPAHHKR

[8] = target: Cyclin-dependent kinase 18 (Homo sapiens) (UniProt Q07002); assay: Inhibition of PCTAIRE3 Lys1 labeling site harbouringSKLTENLVALKEIR in human A-375 cells at 5 uM by KiNativ Profiling analysis relative to control
Sequence of Cyclin-dependent kinase 18 (Homo sapiens) (Q07002 whole entry): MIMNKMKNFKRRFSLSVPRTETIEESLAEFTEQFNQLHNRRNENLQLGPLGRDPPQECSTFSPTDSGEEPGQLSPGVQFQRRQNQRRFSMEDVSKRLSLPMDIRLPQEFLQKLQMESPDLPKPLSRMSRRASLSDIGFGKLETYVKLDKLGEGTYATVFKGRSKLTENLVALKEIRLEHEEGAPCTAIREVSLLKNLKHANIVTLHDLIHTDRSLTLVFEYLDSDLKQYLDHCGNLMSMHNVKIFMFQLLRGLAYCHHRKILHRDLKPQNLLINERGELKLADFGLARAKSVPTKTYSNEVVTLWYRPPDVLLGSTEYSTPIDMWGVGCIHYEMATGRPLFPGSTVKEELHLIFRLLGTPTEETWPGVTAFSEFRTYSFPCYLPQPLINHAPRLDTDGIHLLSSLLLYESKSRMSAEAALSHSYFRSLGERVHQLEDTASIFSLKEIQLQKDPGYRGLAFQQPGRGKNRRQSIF
Procedure, shortened: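 Live A375 melanoma cells were treated with compound at 5 or 0.5 μM, then lysed. Lysates were labeled with a lysine-reactive ATP or ADP-biotin probe. Read-out was the compound's protection of kinase labeling sites from probe labeling (KiNativ).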

[9] = target: Serine/threonine-protein kinase 26 (Homo sapiens) (UniProt Q9P289); assay: Inhibition of MST4 ACT labeling site in human A-375 cells at 0.5 uM by KiNativ Profiling analysis relative to control
[10] = target: Ribosomal protein S6 kinase alpha-1 (Homo sapiens) (UniProt Q15418); assay: Inhibition of RSK1 domain2 Lys2 labeling site in human A-375 cells at 5 uM by KiNativ Profiling analysis relative to control
Sequence of Ribosomal protein S6 kinase alpha-1 (Homo sapiens) (Q15418 whole entry, the tested form may be a part): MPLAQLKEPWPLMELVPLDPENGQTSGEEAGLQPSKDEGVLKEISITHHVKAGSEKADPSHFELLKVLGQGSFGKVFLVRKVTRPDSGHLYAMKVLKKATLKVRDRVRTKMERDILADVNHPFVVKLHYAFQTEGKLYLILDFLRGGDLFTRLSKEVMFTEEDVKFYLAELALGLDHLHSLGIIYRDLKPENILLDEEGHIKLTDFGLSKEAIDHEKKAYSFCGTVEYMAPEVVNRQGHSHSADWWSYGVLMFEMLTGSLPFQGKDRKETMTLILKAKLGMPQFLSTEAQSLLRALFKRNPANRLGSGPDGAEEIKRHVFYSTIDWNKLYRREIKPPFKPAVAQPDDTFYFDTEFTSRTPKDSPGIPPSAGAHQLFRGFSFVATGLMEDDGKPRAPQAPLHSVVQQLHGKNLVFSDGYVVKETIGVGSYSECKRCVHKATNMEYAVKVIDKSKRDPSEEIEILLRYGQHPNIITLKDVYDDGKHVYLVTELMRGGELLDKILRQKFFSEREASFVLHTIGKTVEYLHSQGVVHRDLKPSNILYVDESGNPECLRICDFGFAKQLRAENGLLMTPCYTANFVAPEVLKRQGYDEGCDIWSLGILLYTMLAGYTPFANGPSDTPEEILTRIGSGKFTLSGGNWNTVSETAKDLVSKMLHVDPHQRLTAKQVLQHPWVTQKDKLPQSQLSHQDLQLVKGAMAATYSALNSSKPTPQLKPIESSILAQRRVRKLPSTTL
Procedure, shortened: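 Live A375 melanoma cells treated with compound at 5 or 0.5 μM, then lysed. Lysate kinases were labeled with a lysine-reactive ATP or ADP-biotin probe. Inhibition was read as protection of labeling sites from the probe.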

[11] = target: Misshapen-like kinase 1 (Homo sapiens) (UniProt Q8N4C8); assay: Inhibition of ZC3/MINK Lys2 labeling site in human A-375 cells at 0.05 uM by KiNativ Profiling analysis relative to control

Sequence of Serine/threonine-protein kinase tousled-like 2 (Homo sapiens) (Q86UE8 whole entry, looked up): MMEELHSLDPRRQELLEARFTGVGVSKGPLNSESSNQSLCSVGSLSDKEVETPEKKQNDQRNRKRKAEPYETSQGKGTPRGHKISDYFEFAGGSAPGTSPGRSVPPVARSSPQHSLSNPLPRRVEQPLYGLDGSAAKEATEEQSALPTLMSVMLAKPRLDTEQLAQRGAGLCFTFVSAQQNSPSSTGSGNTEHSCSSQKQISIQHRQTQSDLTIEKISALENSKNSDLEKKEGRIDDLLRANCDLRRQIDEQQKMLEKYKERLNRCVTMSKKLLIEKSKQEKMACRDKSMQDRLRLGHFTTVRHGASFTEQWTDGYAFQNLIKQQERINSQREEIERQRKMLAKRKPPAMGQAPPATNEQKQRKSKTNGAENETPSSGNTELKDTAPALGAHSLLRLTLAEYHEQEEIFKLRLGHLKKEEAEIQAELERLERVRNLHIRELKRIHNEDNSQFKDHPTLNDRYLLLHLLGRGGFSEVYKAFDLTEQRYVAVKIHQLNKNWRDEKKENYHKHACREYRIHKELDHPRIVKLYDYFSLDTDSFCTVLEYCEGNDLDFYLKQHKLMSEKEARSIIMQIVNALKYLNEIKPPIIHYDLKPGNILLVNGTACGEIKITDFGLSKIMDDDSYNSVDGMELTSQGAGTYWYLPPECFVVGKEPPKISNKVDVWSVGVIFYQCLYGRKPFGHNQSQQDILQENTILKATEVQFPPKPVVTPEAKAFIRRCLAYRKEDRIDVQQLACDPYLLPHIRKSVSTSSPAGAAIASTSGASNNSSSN

SMILES | inhibition [1] [%] | inhibition [2] [%] | inhibition [3] [%] | inhibition [4] [%] | inhibition [5] [%] | inhibition [6] [%] | inhibition [7] [%] | inhibition [8] [%] | inhibition [9] [%] | inhibition [10] [%] | inhibition [11] [%]
CCN1CCN(Cc2ccc(NC(=O)c3ccc(C)c(Oc4ccnc5[nH]ccc45)c3)cc2C(F)(F)F)CC1 | 13.4 | 65 | 12.5 | 17.1 | 33.4 | > 98 | 15.6 | 73.3 | 31.3 | 1.8 | 32.6
CCN1CCN(Cc2ccc(NC(=O)c3ccc(C)c(/C=C/c4cnc5[nH]ccc5c4OC)c3)cc2C(F)(F)F)CC1 | 17.1 | 48.2 | 9.8 | 13.8 | 13.3 | > 98 | 34.3 | 24.3 | 18.3 | 3.9 | 19.5
